In ChEMBL document CHEMBL1148549, “A novel class of potent influenza virus inhibitors: polysubstituted acylthiourea and its fused heterocycle derivatives” (Bioorg Med Chem Lett, 2006):

Columns and labels:
MDCK = assay: Cytotoxicity in MDCK cells using MTS assay; type: functional, cell-based; conditions: Canis lupus familiaris
Influenza A virus = assay: Inhibitory activity against influenza A3/Beijing/30/95 ([…]) virus in MDCK cells; type: functional, organism-based
How it was run: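 MDCK cells in 96-well plates were infected with influenza ([…]) virus at 50 PFU/well and treated with serially diluted compound. IC50 was calculated from the dilution series and reported in µM as the mean of at least three independent experiments run on different days.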

Compound	Activity (MDCK)	IC50 (Influenza A virus)
Cc1cc(C)nc(NC(=O)NC(=O)c2c(F)cccc2F)n1	Not toxic	> 20 µM
COc1cc(C)nc(NC(=S)NC(=O)c2ccc(-c3ccc([N+](=O)[O-])cc3)o2)n1	Not toxic	1.22 µM
COc1cc(OC)nc(NC(=S)NC(=O)c2ccc(-c3ccc([N+](=O)[O-])cc3)o2)n1	Not toxic	> 20 µM
COc1cc(OC)n2s/c(=N\C(=O)c3cccnc3Cl)nc2n1	Not toxic	2.41 µM
COc1cc(OC)nc(NC(=S)NC(=O)c2cnc(Cl)c(Cl)c2)n1	Not toxic	18.5 µM
COc1cc(Cl)nc2n/c(=N/C(=O)c3ccc(Cl)nc3)sn12	Not toxic	9.32 µM
COc1cc(Cl)nc(NC(=O)NC(=O)c2c(F)cccc2F)n1	Not toxic	15.9 µM
CC(C)(C)NC(=O)NC(=S)NC(=O)COc1ccc(Cl)cc1Cl	Not toxic	1.67 µM
Cc1cc(O)nc(NC(=S)NC(=O)c2ccc(-c3ccc([N+](=O)[O-])cc3)o2)n1	Not toxic	0.36 µM
CC(C)C(C(=O)NC(=O)NC(=O)NC(C)(C)C)c1ccc(Cl)cc1 (configuration not stated)	Not toxic	15.5 µM
CC(C)(C)NC(=O)NC(=O)NC(=O)c1c(F)cccc1F	Not toxic	14.1 µM
Cc1cc(Cl)nc(NC(=O)NC(=O)c2c(F)cccc2F)n1	Not toxic	> 20 µM
CCOc1cc(OCC)nc(NC(=S)NC(=O)c2cccnc2Cl)n1	Not toxic	> 20 µM
CCOc1cc(C)nc2n/c(=N/C(=O)c3ccc(-c4ccccc4Cl)o3)sn12	Not toxic	0.35 µM
COc1cc(OC)nc(NC(=S)NC(=O)c2ccc(-c3ccccc3Cl)o2)n1	Not toxic	1.77 µM
CC(C)(C)NC(=O)NC(=O)NC(=O)c1ccccc1	Not toxic	> 20 µM
CC(C)(C)NC(=O)NC(=S)NC(=O)[C@H]1[C@@H](/C=C(\Cl)C(F)(F)F)C1(C)C	Not toxic	0.51 µM
CC(C)(C)NC(=O)NC(=S)NC(=O)c1ccc(-c2ccccc2Cl)o1	Not toxic	1.42 µM
CCOc1cc(OCC)nc(NC(=S)NC(=O)c2ccc(Cl)nc2)n1	Not toxic	> 20 µM
COC(=O)NC(=S)NC(=O)NC(C)(C)C	Not toxic	1.83 µM
CC(C)[C@H](C(=O)NC(=S)NC(=O)NC(C)(C)C)c1ccc(Cl)cc1	Not toxic	1.35 µM
COc1cc(Cl)nc(NC(=S)NC(=O)c2cccnc2Cl)n1	Not toxic	2.59 µM
COc1cc(C)nc(NC(=S)NC(=O)c2ccc(-c3ccccc3Cl)o2)n1	Not toxic	> 20 µM

Compound	Activity (MDCK)	IC50 (Influenza A virus)
Cc1cc(O)nc(NC(=S)NC(=O)c2ccc(-c3ccccc3Cl)o2)n1	Not toxic	0.32 µM
CC(C)(C)NC(=O)NC(=S)NC(=O)[C@@H]1[C@@H](C=C(Cl)Cl)C1(C)C	Not toxic	0.26 µM
CC(C)(C)NC(=O)NC(=S)NC(=O)c1ccccc1	Not toxic	1.79 µM
CCOc1cc(OCC)n2s/c(=N\C(=O)c3ccc(-c4ccc([N+](=O)[O-])cc4)o3)nc2n1	Not toxic	5.25 µM
CCOc1cc(OCC)nc(NC(=S)NC(=O)c2ccc(-c3ccccc3Cl)o2)n1	Not toxic	0.08 µM
Cc1cc(=O)nc2nc(NC(=O)c3ccc(-c4ccc([N+](=O)[O-])cc4)o3)sn12	Not toxic	0.67 µM
COc1cc(Cl)nc(NC(=S)NC(=O)c2ccc(-c3ccccc3Cl)o2)n1	Not toxic	1.29 µM
CCOc1cc(Cl)nc(NC(=S)NC(=O)c2ccc(-c3ccccc3Cl)o2)n1	Not toxic	> 20 µM
CCOc1cc(OCC)nc(NC(=S)NC(=O)c2ccc(-c3ccc([N+](=O)[O-])cc3)o2)n1	Not toxic	> 20 µM
COc1cc(C)nc(NC(=S)NC(=O)c2ccc(Cl)nc2)n1	Not toxic	> 20 µM
O=C(NC(=S)Nc1nc(Cl)cc(Cl)n1)c1ccc(-c2ccccc2Cl)o1	Not toxic	14.5 µM
CCOc1cc(C)nc(NC(=S)NC(=O)c2ccc(-c3ccc([N+](=O)[O-])cc3)o2)n1	Not toxic	11.3 µM
CCOc1cc(Cl)nc(NC(=S)NC(=O)c2cccnc2Cl)n1	Not toxic	> 20 µM
Cc1cc(O)nc(NC(=S)NC(=O)c2ccc(Cl)nc2)n1	Not toxic	8.58 µM
CCOc1cc(OCC)n2s/c(=N\C(=O)c3ccc(Cl)nc3)nc2n1	Not toxic	0.09 µM
Cc1cc(C)nc(NC(=S)NC(=O)c2cccnc2Cl)n1	Not toxic	7.19 µM
COc1cc(OC)n2s/c(=N\C(=O)c3cccnc3)nc2n1	Not toxic	> 20 µM
CC(C)(C)NC(=O)NC(=S)NC(=O)c1ccc(-c2ccc([N+](=O)[O-])cc2)o1	Not toxic	1.3 µM
COc1cc(OC)nc(NC(=S)NC(=O)c2cccnc2)n1	Not toxic	> 20 µM
COc1cc(Cl)nc(NC(=S)NC(=O)c2ccc(Cl)nc2)n1	Not toxic	> 20 µM
COc1cc(OC)nc(NC(=O)NC(=O)c2c(F)cccc2F)n1	Not toxic	> 20 µM
CCOc1cc(C)nc(NC(=S)NC(=O)c2ccc(-c3ccccc3Cl)o2)n1	Not toxic	1.65 µM
CC(C)(C)NC(=O)NC(=S)NC(=O)c1c(F)cccc1F	Not toxic	1.43 µM
